In the library only some 11% were active in any assay of this set; here they are far more common.
TNAP act DEA – activates human TNAP at intermediate phosphate acceptor concentration. purified TNAP, CDP-star luminescence, 100 mM DEA, 30 min; stronger effect = higher value; scale: 0 levamisole-inhibited, 1 vehicle-only enzyme. activation factor at 20 µM. 64,000 tested, under 10 active. AID 813;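 active = activation factor of at least 2 at 20 µM, relative to controls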
M1 ag – activates the M1 muscarinic receptor; actives 3% (n = 64,000); B-score at 10 µM; AID 626; CHO-M1 cells, Fluo-4 calcium fluorescence, agonist mode; stronger effect = higher value;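 active = fluorescence rise, raw or as B-score row- and column-corrected plate score, outside the 99.7% band of its plate's samples, either direction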
D1 allo mod – D1 dopamine receptor (human) allosteric modulation; actives 5.9% (n = 58,000); P21728; B-score at 10 µM; HEK293 D1, CRE-luciferase, dopamine EC30 potentiation; actives deviate in either direction;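 active = luminescence count or its row- and column-corrected plate score outside the 99.7% band of the plate's sample wells, on either side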
Target sequence (P21728 whole entry, looked up): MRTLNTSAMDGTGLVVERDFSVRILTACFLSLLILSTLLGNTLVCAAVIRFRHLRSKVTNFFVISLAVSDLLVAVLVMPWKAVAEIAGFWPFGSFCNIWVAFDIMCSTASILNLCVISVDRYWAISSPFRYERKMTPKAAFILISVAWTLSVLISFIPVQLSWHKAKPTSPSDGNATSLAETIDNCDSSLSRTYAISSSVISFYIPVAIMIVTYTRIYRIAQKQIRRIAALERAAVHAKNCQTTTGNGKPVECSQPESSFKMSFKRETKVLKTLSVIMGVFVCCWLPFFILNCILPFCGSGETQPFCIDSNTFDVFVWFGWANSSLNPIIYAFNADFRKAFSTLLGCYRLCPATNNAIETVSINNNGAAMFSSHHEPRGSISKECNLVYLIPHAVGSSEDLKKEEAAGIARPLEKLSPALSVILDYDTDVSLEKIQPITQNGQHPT
S1P3 agonist – activates the human S1P3 receptor; activation, % at 4.5 µM; actives 0.1% (n = 60,000); Q99500; S1P3 NFAT-BLA reporter cells, agonism, FRET ratio; relative to 1 µM S1P, basal subtracted;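 active = activation above the screen-wide mean plus 3 SD, cut at about 4.5% in these data, passing the limit was not always enough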
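material = human S1P3 NFAT-BLA reporter CHO cells | schedule = 4 h compound at 37 °C, 2 h substrate at RT | measured by = fluorescent BLA substrate, ex 405 nm, em 460/535 nm ratio | controls = 1 µM S1P reference | replication = primary once, confirmation triplicate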
M1 antagonist – M1 muscarinic receptor (rat) antagonism | actives 3.4% (n = 64,000) | B-score at 10 µM | AID 628 | P08482 | CHO-M1 cells, Fluo-4 calcium, ACh EC80 antagonist mode; stronger effect = lower value;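 active = calcium fluorescence response, raw or row-and-column corrected B-score, differing from the plate sample mean either way at a set confidence level, mostly lower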
S1P1 ag pot – agonists and agonism potentiators of human S1P1 receptor. P21453. S1P1 CRE-bla cells, forskolin, beta-lactamase FRET, potentiator mode; S1P1 agonist co-added at EC20, 2 nM; 100% = saturating reference agonist, 0% = basal. activation, % at 9.5 µM. actives 0.57% (n = 56,000). AID 449;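 active = activation above a cutoff set at the mean activation of all tested compounds plus 3 SD, cut at about 54% in these data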;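 note: forskolin at 4 µM as EC80 and the EC20 agonist is SEW2871; 100% = SEW2871 at its EC100 plus forskolin at EC80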
M1 antag confirm – M1 muscarinic receptor (rat) antagonism, confirmed | calcium response (max-min fluorescence) at 10 µM | shares compounds with M1 antagonist | actives 43% (n = 1,700) | CHO-M1 cells, Fluo-4 calcium, ACh EC80 antagonism; stronger effect = lower value;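 active = calcium response below the same-plate mean of wells given acetylcholine alone at its 80%-effect dose, minus 3 SD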;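 note: raw fluorescence intensity difference in arbitrary instrument units and not normalized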
mGluR4 antag – selectivity test for M1 antagonists: human mGluR4 receptor; fluorescence response (max-min) at 10 µM; CHO-mGluR4 calcium flux, Fluo-4 fluorescence, glutamate EC80; stronger effect = lower value; AID 678; actives 0.9% (n = 1,700); shares compounds with M1 antagonist;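 active = fluorescence response below the plate's average for near-maximal glutamate wells, less 3 SD of those wells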;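 note: raw unnormalized fluorescence span taken in the window right after glutamate addition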
* marks the source's active call; other numbers are inactive results; · = no result given.

SMILES	TNAP act DEA	M1 ag	D1 allo mod	S1P3 agonist	M1 antagonist	S1P1 ag pot	M1 antag confirm	mGluR4 antag
CN(C)c1nc2ccc(OCCN3CCCCC3)cc2s1	0.9	-0.28	-3.4*	0	-3*	·	408*	216
Cc1ccc(NC(C(N)=O)c2c(C)[nH]c(=O)[nH]c2=O)cc1 (stereo not given)	1	1.1	0.78	-1	-0.32	·	·	·
O=S(=O)(c1ccc2c(c1)OCCO2)N1CCC(O)(c2ccc(Cl)cc2)CC1	0.9	-0.66	-2	0	-8.7*	37	475*	260
Cc1nc(N2CCN(C(=O)c3ccco3)CC2)c2c3c(sc2n1)CCC3	0.9	2.4	-0.57	·	-3.1*	·	493	217
O=C(CSc1nnc(-c2cccs2)o1)c1cccs1	0.9	-1.7	-0.29	1	0.14	7	·	·
COC(=O)CCCc1nc2ccccc2s1	0.9	-1.1	-0.12	-1	-2.5*	12	633	239
CCCCn1c(Cc2ccccc2)n[nH]c1=S	0.9	-0.46	-0.27	0	-12*	·	53*	263
c1ccc(-c2ccccc2-n2cnnn2)cc1	1	1	0.5	-1	0.77	-7	·	·
CCOC(=O)c1c(C)n(C)c2ccc(O)c(CN3CCC(C)CC3)c12	0.9	-1.3	0.016	0	-2*	-1	543	251
Cc1ccc(C(=O)NCCCn2ccnc2)o1	0.9	0.04	0.3	-1	0.86	-6	·	·
O=C(NCCCn1ccnc1)C1c2ccccc2Oc2ccccc21	1	0.74	-2.5*	-2	-6*	-9	309*	228
O=C(NC12CC3CC(CC(C3)C1)C2)N1CCN(C(=O)C2CCCO2)CC1 (stereo not given)	0.8	-0.68	-0.39	-1	-1.8*	·	542	209
CCN(C(=O)c1cc2cccc(OC)c2oc1=O)c1ccccc1	0.9	0.018	0.32	-1	0.22	-15	·	·
CCC1CCCCN1S(=O)(=O)c1ccc(C(=O)Nc2nnc(-c3ccccc3Cl)o2)cc1 (stereo not given)	0.8	0.061	-1.5	-2	-0.11	34	·	·
C=CCNC(=O)CN(c1cccc(Br)c1)S(C)(=O)=O	1	-0.014	-0.2	-2	-0.44	6	·	·
CCOC(=O)c1ccc(COC(=O)c2cc3ccccc3oc2=O)o1	0.9	0.083	1.4	-1	-2.4*	5	473*	206
CCN(CC)CCOC(=O)C1(c2ccccc2)CCOCC1	0.9	-0.94	0.78	0	-15*	-21	102*	237
CC(=O)N(Cc1ccccc1)c1ccc(C(=O)O)cc1	1	-0.26	·	-3	-2*	6	16*	232
N#CCCN1CCN(S(=O)(=O)c2ccc(S(=O)(=O)N3CCOCC3)cc2)CC1	1	-0.21	-0.14	0	0.31	-4	·	·
Cc1onc(-c2c(Cl)cccc2Cl)c1C(=O)Nc1ccc2c(c1)OCCO2	1	-0.63	0.52	-2	-3.1*	7	424*	235
C=C(C)C1CCC(C)=C1COC(=O)Nc1ccccc1 (stereo not given)	0.8	0.043	-1	0	-0.024	-28	·	·
CC(=O)OC(C(=O)NCc1ccco1)c1cccnc1 (stereo not given)	0.9	0.97	-1	0	-1*	6	657	246
N#C/C(=C1\CCCN1)c1nc2ccccc2c(=O)[nH]1	1	0.53	0.53	-1	0.81	15	·	·
CN1CCN(CCC(=O)Nc2ccc(OCc3ccccc3)cc2)CC1	0.9	-1.7	-1.9	-1	-1.7*	6	557	258
CS(=O)CSc1nc2c(cc1C#N)CCCC2 (stereo not given)	1	-0.2	0.5	0	-9.3*	-26	260*	203
SMILES	TNAP act DEA	M1 ag	D1 allo mod	S1P3 agonist	M1 antagonist	S1P1 ag pot	M1 antag confirm	mGluR4 antag
C=C(C)C1CC=C(CN2CCC(C(=O)OCC)CC2)CC1 (stereo not given)	0.9	4.2	-1	-1	-3.7*	-9	422*	238
CCn1c(=O)cc(SCC(=O)N2CCN(Cc3ccc4c(c3)OCO4)CC2)c2ccccc21	0.9	0.33	-0.77	·	-5.7*	·	432*	236
C=CCC1(O)C(=O)N2C(=C1C(=O)N1CCOCC1)c1ccccc1CC2(C)C (stereo not given)	0.9	0.49	·	·	0.24	·	·	·
Clc1cc(Br)ccc1OCCn1ccnc1	0.9	0.84	-0.33	-1	-3.3*	·	442*	241
c1ccc2c(c1)nc1sccn12	0.8	0.91	-0.036	-1	-2.5*	-9	674	254
Cc1cc(C)c2c(c1)-c1c(ssc1=S)C(C)(C)N2C(=O)CSc1nncn1C	0.8	-0.19	0.25	0	0.087	-18	·	·
CCCCN(C)CCn1c(=S)[nH]c2ccc(N3CCOCC3)cc2c1=O	0.9	0.48	-1.8	·	-0.78	·	·	·
COc1ccccc1-n1c(SCC(=O)Nc2cccc(C)c2)nc2c(c1=O)SCC2	1	1	·	-2	-0.19	3	·	·
O=C1C2C3CCCC3=C3CCCC3C2C(=O)N1c1ccccc1 (stereo not given)	0.9	-0.15	0.58	-1	-3.2*	-35	321*	195
CN(C)C(CNC(=O)c1cccc(S(=O)(=O)N2CC3(C)CC2CC(C)(C)C3)c1)c1ccco1 (stereo not given)	0.9	0.05	0.043	-1	-3.3*	1	517*	159
COC(=O)c1ccccc1NS(=O)(=O)c1cn(C)c(=O)n(C)c1=O	1	-1.2	-0.083	-1	-1.6	-4	·	·
CCC(=O)N1CCc2cc(S(=O)(=O)NC(CC(C)C)C(=O)N3CCc4ccccc43)ccc21 (stereo not given)	0.9	·	1.1	·	·	·	·	·
O=C(c1cc2ccccc2oc1=O)N(Cc1ccco1)CC1CCCO1 (stereo not given)	1	-0.59	0.15	-2	0.26	-8	·	·
O=C(O)CCn1[nH]c(=O)ccc1=O	0.9	0.036	-0.92	-1	-0.36	10	·	·
COCCNC(=O)CN(C(=O)CCC(=O)Nc1nccs1)c1ccccc1OC	1	0.0042	0.39	-1	-0.03	-16	·	·

Assay outcomes: PubChem BioAssay, several laboratories
